From ChEMBL document CHEMBL1138621, “Inhibition of tRNA-dependent ligase MurM from Streptococcus pneumoniae by phosphonate and sulfonamide inhibitors” (Bioorg Med Chem, 2009)
Activity calls are given as the source filed them. The rule behind the calls is not given here.

Legend:
Streptococcus pneumoniae [1] = assay: Inhibition of penicillin-resistant Streptococcus pneumoniae 159 recombinant MurM at 1 mM by liquid scintillation counting
[2] = Inhibition of penicillin-resistant Streptococcus pneumoniae 159 recombinant MurM by liquid scintillation counting
Streptococcus pneumoniae [3] = assay: Antibacterial activity against penicillin- resistant Streptococcus pneumoniae 159 at 1 mM by NCCLS method; assay type: functional, organism-based
In short: (§1)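 Growth inhibition in liquid culture per NCCLS protocol, compounds at 1–5 mM final concentration; strains tested: S. pneumoniae 159 and pn16, S. aureus MRSA and MSSA, E. faecalis, M. flavus, E. coli.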

Staphylococcus aureus [4] = assay: Antimicrobial activity against methicillin-resistant Staphylococcus aureus expressing femABX gene at 1 to 5 mM by NCCLS method; assay type: functional, organism-based; in short: as §1
Staphylococcus aureus [5] = assay: Antimicrobial activity against methicillin-susceptible Staphylococcus aureus expressing femABX gene at 1 to 5 mM by NCCLS method; assay type: functional, organism-based; in short: as §1
Enterococcus faecalis = assay: Antimicrobial activity against Enterococcus faecalis expressing femABX gene at 1 to 5 mM by NCCLS method; assay type: functional, organism-based; in short: as §1
Micrococcus flavus = assay: Antimicrobial activity against Micrococcus flavus expressing femABX gene at 1 to 5 mM by NCCLS method; assay type: functional, organism-based; in short: as §1
[6] = biological target: T1, Alanine--tRNA ligase (Streptococcus pneumoniae serotype 4 (strain ATCC BAA-334 / TIGR4)) (UniProt Q97Q48); assay: Inhibition of Streptococcus pneumoniae alanyl tRNA synthetase expressed in Escherichia coli BL21 (DE3) assessed as formation of [3H]alanyl tRNA at 1 mM
T1 sequence (whole entry): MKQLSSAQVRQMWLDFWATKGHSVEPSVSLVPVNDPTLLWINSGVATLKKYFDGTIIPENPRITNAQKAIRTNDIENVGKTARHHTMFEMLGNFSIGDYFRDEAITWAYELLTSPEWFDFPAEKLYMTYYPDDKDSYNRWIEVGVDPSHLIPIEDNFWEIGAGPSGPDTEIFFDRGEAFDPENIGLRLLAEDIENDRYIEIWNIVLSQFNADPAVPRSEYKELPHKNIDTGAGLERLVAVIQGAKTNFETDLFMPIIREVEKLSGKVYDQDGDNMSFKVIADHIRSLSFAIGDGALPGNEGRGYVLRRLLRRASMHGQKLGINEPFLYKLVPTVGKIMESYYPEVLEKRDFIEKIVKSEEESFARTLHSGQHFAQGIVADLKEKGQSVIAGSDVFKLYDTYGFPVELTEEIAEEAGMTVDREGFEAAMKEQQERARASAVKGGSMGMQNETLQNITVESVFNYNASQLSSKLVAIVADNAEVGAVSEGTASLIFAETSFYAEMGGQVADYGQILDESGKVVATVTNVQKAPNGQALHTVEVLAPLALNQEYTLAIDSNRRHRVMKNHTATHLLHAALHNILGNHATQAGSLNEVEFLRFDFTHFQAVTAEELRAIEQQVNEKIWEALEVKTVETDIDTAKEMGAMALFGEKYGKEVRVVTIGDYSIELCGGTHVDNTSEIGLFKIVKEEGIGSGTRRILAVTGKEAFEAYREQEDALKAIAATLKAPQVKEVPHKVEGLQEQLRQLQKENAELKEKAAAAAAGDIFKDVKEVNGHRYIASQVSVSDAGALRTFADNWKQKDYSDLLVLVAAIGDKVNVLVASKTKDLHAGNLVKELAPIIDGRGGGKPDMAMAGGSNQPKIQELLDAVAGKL

[7] = biological target: T2, Serine--tRNA ligase (Streptococcus pneumoniae serotype 4 (strain ATCC BAA-334 / TIGR4)) (UniProt Q97SG0); assay: Inhibition of Streptococcus pneumoniae seryl tRNA synthetase expressed in Escherichia coli BL21 (DE3) assessed as formation of [3H]seryl tRNA at 1 mM
T2 sequence (whole entry): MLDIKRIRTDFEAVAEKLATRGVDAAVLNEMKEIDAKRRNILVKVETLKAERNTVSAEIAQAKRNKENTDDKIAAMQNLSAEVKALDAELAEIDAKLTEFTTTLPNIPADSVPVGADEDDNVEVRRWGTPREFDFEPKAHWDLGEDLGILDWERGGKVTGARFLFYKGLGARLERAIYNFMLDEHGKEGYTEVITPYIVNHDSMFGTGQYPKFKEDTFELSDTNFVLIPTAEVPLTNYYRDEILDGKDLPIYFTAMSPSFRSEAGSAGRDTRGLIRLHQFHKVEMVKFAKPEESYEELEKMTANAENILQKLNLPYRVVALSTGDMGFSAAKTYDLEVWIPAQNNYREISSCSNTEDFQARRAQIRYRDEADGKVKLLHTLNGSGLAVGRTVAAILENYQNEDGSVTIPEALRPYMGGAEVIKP

[8] = biological target: T1, Alanine--tRNA ligase (Streptococcus pneumoniae serotype 4 (strain ATCC BAA-334 / TIGR4)); assay: Inhibition of Streptococcus pneumoniae alanyl tRNA synthetase expressed in Escherichia coli BL21 (DE3) assessed as formation of [3H]alanyl tRNA at 100 uM
[9] = biological target: T2, Serine--tRNA ligase (Streptococcus pneumoniae serotype 4 (strain ATCC BAA-334 / TIGR4)); assay: Inhibition of Streptococcus pneumoniae seryl tRNA synthetase expressed in Escherichia coli BL21 (DE3) assessed as formation of [3H]seryl tRNA at 100 uM

Row | Structure (SMILES) | inhibition (Streptococcus pneumoniae [1]) [%] | Activity (Streptococcus pneumoniae [1]) | also measured
1 | CC(N)P(=O)(O)O[C@H]1C[C@H](n2cnc3c(N)ncnc32)O[C@@H]1CO[Si](C)(C)C(C)(C)C (stereo partly specified) | 0 | – | –
2 | CCCCOP(=O)(NCCC)C(C)NC(=O)OCc1ccccc1 (stereo unspecified) | – | inactive | –
3 | CC(NC(=O)OCc1ccccc1)P(=O)(O)O[C@H]1C[C@H](n2cnc3c(NC(=O)c4ccccc4)ncnc32)O[C@@H]1CO[Si](C)(C)C(C)(C)C (stereo partly specified) | 0 | – | –
4 | CC(N)P(=O)(O)O[C@H]1C[C@H](n2cnc3c(N)ncnc32)O[C@@H]1CO (stereo partly specified) | 95 | – | IC50 ([2]; read-out: IC50): 100 µM; growth inhibition (GI) (Streptococcus pneumoniae [3]): inactive; Activity (Staphylococcus aureus [4]): inactive; Activity (Staphylococcus aureus [5]): inactive; Activity (Enterococcus faecalis): inactive; Activity (Micrococcus flavus): inactive; inhibition [6]: 22%; inhibition [7]: 28%; inhibition [8]: inactive; inhibition [9]: inactive
5 | COCCOP(=O)(NCCCC[C@H](NC(=O)OC(C)(C)C)C(=O)OC)C(C)NC(=O)OCc1ccccc1 (stereo partly specified) | – | inactive | –
6 | CNC(=O)OC[C@H]1O[C@@H](n2cnc3c(N)ncnc32)C[C@@H]1OP(=O)(O)C(C)N (stereo partly specified) | 3 | – | –
7 | COc1ccc(C[C@H](N)C(=O)N[C@H]2[C@@H](O)[C@H](n3cnc4c(N(C)C)ncnc43)O[C@@H]2CO)cc1 | 0 | – | –
8 | Nc1ncnc2c1ncn2[C@H]1C[C@H](OP(=O)(O)O)[C@@H](CO)O1 | 15 | – | –
9 | CC(NC(=O)OCc1ccccc1)P(=O)(O)O[C@H]1C[C@H](n2cnc3c(N)ncnc32)O[C@@H]1CO[Si](C)(C)C(C)(C)C (stereo partly specified) | 0 | – | –
10 | CCCNP(=O)(OCCOC)C(C)NC(=O)OCc1ccccc1 (stereo unspecified) | – | inactive | –
11 | CC(N)P(=O)(O)O[C@H]1[C@@H](O)[C@H](n2cnc3c(N)ncnc32)O[C@@H]1CO (stereo partly specified) | – | – | IC50 [2]: Not Active
12 | CCCNP(=O)(OC)C(C)NC(=O)OCc1ccccc1 (stereo unspecified) | – | inactive | –
13 | CC(NC(=O)OCc1ccccc1)P(=O)(O)O[C@H]1C[C@H](n2cnc3c(N)ncnc32)O[C@@H]1CO (stereo partly specified) | 0 | – | –
14 | Nc1ncnc2c1ncn2[C@H]1C[C@H](O)[C@@H](CO)O1 | 13 | – | –
15 | COC(=O)[C@H](CCCCNP(=O)(OC)C(C)NC(=O)OCc1ccccc1)NC(=O)OC(C)(C)C (stereo partly specified) | – | inactive | –
16 | CC(N)P(=O)(O)O[C@@H]1[C@H](O)[C@@H](CO)O[C@H]1n1cnc2c(N)ncnc21 (stereo partly specified) | 55 | – | IC50 ([2]; read-out: IC50): 780 µM
17 | CCCNP(=O)(OC)C(CC)NC(=O)OCc1ccccc1 (stereo unspecified) | – | inactive | –
18 | CCCCOP(=O)(NCCCC[C@H](NC(=O)OC(C)(C)C)C(=O)OC)C(C)NC(=O)OCc1ccccc1 (stereo partly specified) | – | inactive | –
19 | COC(=O)[C@H](CCCCNP(=O)(OC)C(NC(=O)OCc1ccccc1)c1ccccc1)NC(=O)OC(C)(C)C (stereo partly specified) | – | inactive | –
20 | CCCNP(=O)(OC)C(NC(=O)OCc1ccccc1)c1ccccc1 (stereo unspecified) | – | inactive | –
